The species entered for data set [1] is Bos taurus. The experiment in a line: Inhibition of LPS-induced plasminogen activator inhibitor-1 production assessed as relative inhibitory potency in BCAEC at 10 uM after 24 hrs by ELISA relative to T-686. It is filed as functional. The method in brief:
(§1)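 Bovine endothelial cells (BCaEs, passages 8–9) grown to confluence in E'MEM with 10% FCS, then serum-starved 24 h. Compound added (10 µM […]; 1 µM LPS-induced, 2 µM TGF-β-induced) with or without LPS 1 µg/ml or TGF-β 0.3 ng/ml. After 24 h, conditioned medium cleared by centrifugation (3000 rpm, 10 min, 4 °C) and PAI-1 antigen measured by specific ELISA; activity expressed relative to T-686 reference.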

For data set [2], the species on record is Bos taurus. Kind of data set: Inhibition of LPS-induced plasminogen activator inhibitor-1 production in BCAEC assessed as relative inhibitory potency in BCAEC at 1 uM after 24 hrs by ELISA relative to T-686. In kind it is functional. The method in brief:
as §1

The species entered for data set [3] is Bos taurus. Kind of data set: Inhibition of TGF-beta-induced plasminogen activator inhibitor-1 production in BCAEC assessed as relative inhibitory potency in BCAEC at 2 uM after 24 hrs by ELISA relative to T-686. It is filed as functional. The method in brief: as §1
Background: An ELISA detects its analyte on a solid surface through an enzyme-linked reagent.

The nature of data set [4]: Oral bioavailability in dog. In kind it is ADME, organism-based, Canis lupus familiaris. The note with it: in vivo.
Data set [5] is described as follows: Photostability assessed as compound remaining by HPLC analysis. In kind it is physicochemical. An outline of the steps: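 Stock (100 µg/ml in acetonitrile) 0.1 ml mixed with 0.9 ml 0.1 N HCl; kept at room temperature 24 h under room light or foil-protected. Read-out as % compound remaining.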
The species entered for data set [6] is Rattus norvegicus. The experiment in a line: Genotoxicity in rat assessed as chromosomal aberration. It is filed as toxicity, organism-based. The note with it: in vivo.
A short description of data set [7]: Metabolic stability in dog blood assessed as compound remaining after 1 hr by HPLC analysis. In kind it is ADME, tissue-based, Canis lupus familiaris. The following applies: read-out: Stability. An outline of the steps:
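Stock (100 µg/ml in acetonitrile) diluted tenfold with saline; 0.3 ml added to 3 ml heparinized dog blood prewarmed to 37 °C and incubated at 37 °C. After 1 h plasma separated with diethyl ether by centrifugation and parent level determined by HPLC; reported as % remaining.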

Data set [8] is described as follows: Aqueous solubility in water. In kind it is physicochemical.
A short description of data set [9]: Inhibition of LPS-induced plasminogen activator inhibitor-1 production in BCAEC after 24 hrs by ELISA. In kind it is functional, Bos taurus. The method in brief:
(§2)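 BCaEs (passages 8–9) confluent in E'MEM/10% FCS, serum-starved 24 h, then exposed to compound with LPS (1 µg/ml) or TGF-β (0.3 ng/ml) for 24 h. Medium centrifuged at 3000 rpm, 10 min, 4 °C, and PAI-1 antigen quantified by specific ELISA.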

The nature of data set [10]: Inhibition of TGF-beta-induced plasminogen activator inhibitor-1 production in BCAEC after 24 hrs by ELISA. In kind it is functional, Bos taurus. An outline of the steps: as §2
In data set [11] the test system is Rattus norvegicus. The experiment in a line: Antithrombotic activity in po dosed rat venous thrombosis model assessed as decrease in thrombus weight administered QD for 8 consecutive days measured after 2 hrs of last dose. It is filed as functional. The method in brief: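 Rats were dosed orally once daily for 8 days at 0.3, 1 and 3 mg/kg, with vehicle controls. They were anaesthetised with Nembutal 50 mg/kg ip, and all vena cava branches between the left renal vein and the bifurcation were ligated. 2 h after the last dose, 0.1 ml of 1:10 diluted rabbit brain thromboplastin was injected into the penile dorsal vein. Thrombus dry weight was measured.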

For data set [12], the system named is Rattus norvegicus. Kind of data set: Toxicity in po dosed rat assessed as increase in bleeding time administered QD for 8 consecutive days measured after 2 hrs of last dose by tail incision bleeding time test. It is filed as organism-based. The note with it: in vivo. An outline of the steps: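 Rats were dosed orally once daily for 8 days at 10, 30 and 100 mg/kg, with vehicle controls. Under Nembutal anaesthesia (50 mg/kg ip), 2 h after the last dose, a 2 mm deep incision was made 3.5 cm from the tail tip. Blood was blotted onto filter paper every 30 s, and bleeding time was taken as the time until no blood appeared.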

Data set [13] is described as follows: Therapeutic index, ratio of ED100 for increase in bleeding time in po dosed rat to ED50 for decrease in thrombus weight in po dosed rat venous thrombosis model. The following applies: in vivo, read-out: TI. It is filed as organism-based. An outline of the steps: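 ED100 for prolonged bleeding time (tail incision, oral, daily for 8 days) was divided by ED50 for thrombus weight reduction in the venous thrombosis model (oral, daily for 8 days; ligated vena cava, thromboplastin injected 2 h after the last dose, thrombus dry weight).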

Data set [14] concerns Rattus norvegicus. Kind of data set: Toxicity in rat assessed as decrease in locomotor activity at 300 mg/kg, po. The note with it: in vivo.
The test system of data set [15] is Rattus norvegicus. The experiment in a line: Antithrombotic activity in rat arterio-venous shunt model of thrombosis assessed as inhibition of thrombus formation at 10 mg/kg, po QD for 8 consecutive days measured after 2 hrs of last dose. In kind it is functional. An outline of the steps: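 Rats given test article orally 10 mg/kg once daily for 8 days, controls vehicle. Under Nembutal (50 mg/kg ip), a saline-filled polyethylene tube holding silk thread was placed from the right carotid artery to the left jugular vein. Two hours after the last dose the clamp was released, blood perfused 30 min, and wet weight of thread-bound thrombus taken.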

Some results are limits rather than exact numbers.

For orientation: bioavailability means the share of a dose that reaches the circulation, judged against a reference dose that is usually intravenous. Regarding `COC(=O)C(=C(/C)c1cc(OC)c(OC)c(OC)c1)/C(=C\c1ccccc1)C(N)=O`, the Activity in the data set listed under Bos taurus [1] is 1; in the data set filed under Bos taurus [2], 1.5; in the data set filed under Bos taurus [3], 0.7; in the data set filed under Rattus norvegicus [6] it was “Non-toxic”. The compound further yielded a bioavailability in [4] of 9%. For the same compound, the Stability in data set [5] was 91%.

The term solubility denotes the dissolved amount per volume that the medium holds. Lower therefore signals a poorly soluble substance. With `COc1cc(OC)cc(/C(C)=C2\C(=O)N(Cc3cccnc3)C(=O)\C2=C\c2ccccc2)c1.Cl`, the Activity in the data set filed under Bos taurus [2] amounted to 1; in the data set listed under Bos taurus [3], 1.4. Moreover, the remaining at 1 h in [7] is 65%. Further, the solubility in [8] was determined as 38 µg/mL. In data set [5], the Stability is recorded as 47%.

What is called IC50 is the point on the concentration scale where inhibition reaches its midpoint. A lower IC50 goes with greater potency. In the case of `COc1cc(/C=C2/C(=O)NC(=O)/C2=C/c2ccccc2)cc(OC)c1OC`, the figures for the IC50 in [9] and in data set [10] were 900 nM and 4300 nM, respectively. The same compound gave a bioavailability in data set [4] of 3%. The Stability in data set [5] came out at 12%. Further, the Activity result in the data set listed under Rattus norvegicus [6] is “Toxic”.

For `COC(=O)C(=C\c1cc(OC)c(OC)c(OC)c1)/C(=C\c1ccccc1)C(N)=O`, the Activity in the data set filed under Bos taurus [1] turned out to be 0.7.

For the compound `COc1cc(OC)cc(/C(C)=C2\C(=O)N(Cc3ccncc3)C(=O)\C2=C\c2ccccc2)c1.Cl`, the Activity in the data set filed under Bos taurus [2] is 1.8; in the data set filed under Bos taurus [3] it was 1.4; in the data set listed under Rattus norvegicus [6] it was “Non-toxic”. Further, the remaining at 1 h in data set [7] came out at 60%. For the same compound, the concentration in solution in data set [8] (solubility) was 111 µg/mL. Also, in [4], the bioavailability came out at 18%. In addition, the Stability in [5] was found to be 38%.

With `COC(=O)C(=C(/C)c1cc(OC)cc(OC)c1)/C(=C\c1cccnc1)C(N)=O`, the Activity amounted to 0.8 in the data set filed under Bos taurus [2] and 1.2 in the data set listed under Bos taurus [3].

For the compound `COC(=O)C(=C/c1cc(OC)c(OC)c(OC)c1)/C(C(N)=O)=C(\C)c1ccccc1`, the Activity in the data set filed under Bos taurus [1] amounted to 0.3.

For the compound `COC(=O)C(=C(/C)c1cc(OC)cc(OC)c1)/C(=C\c1ccccc1)C(=O)NCc1ccncc1.Cl`, the results for the Activity in the data set listed under Bos taurus [2], in the data set filed under Bos taurus [3] and in the data set listed under Rattus norvegicus [6] were 2.1, 1.9 and “Toxic”, respectively. Besides, in data set [4], the bioavailability was determined as 28%. Further, in data set [5], the Stability amounted to 96%.

Turning to `COC(=O)C(=C/c1cc(OC)c(OC)c(OC)c1)/C(=C\c1ccccc1)C(N)=O`, in the data set filed under Bos taurus [1], the Activity came out at 0.9.

Take `COC(=O)C(=C(/C)c1cc(OC)cc(OC)c1)/C(=C\c1ccccc1)C(=O)NC1CCN(C)CC1`: the Activity in the data set filed under Bos taurus [2] is 0.8; in the data set listed under Bos taurus [3] it was less than 0.1.

For `COC(=O)C(=C/c1cc(OC)c(OC)c(OC)c1)/C(=C/c1ccccc1)C(N)=O`, the Activity in the data set filed under Bos taurus [1] was 0.7.

With `COC(=O)C(=C(/C)c1cc(OC)cc(OC)c1)/C(=C\c1ccccc1)C(=O)NN1CC[N+](C)([O-])CC1`, the Activity in the data set filed under Bos taurus [2] is 0.2.

For `COC(=O)C(=C/c1cc(OC)c(OC)c(OC)c1)/C(C(N)=O)=C(/C)c1ccccc1`, the Activity in the data set listed under Bos taurus [1] was 0.2.

Consider `COC(=O)C(=C(/C)c1cc(OC)cc(OC)c1)/C(=C\c1ccccc1)C(=O)Nn1cnnc1`, for which the Activity in the data set listed under Bos taurus [2] is 0.6.

As usually defined, the ED50 is the dose that gives a 50% effect, or the effect in half of the subjects. `CC(=O)CC(c1ccccc1)c1c(O)c2ccccc2oc1=O` (configuration not stated) [WARFARIN]: in the data set on Rattus norvegicus [11], the ED50 was 0.1 mg/kg/day. In addition, in the data set on Rattus norvegicus [12], the ED100 is recorded as 0.2 mg/kg/day. The selectivity ratio in data set [13] turned out to be 2.

Regarding `COC(=O)C(=C(/C)c1cc(OC)cc(OC)c1)/C(=C\c1ccccc1)C(=O)Nc1ncccn1`, the Activity in the data set filed under Bos taurus [2] is 0.1.

Turning to `COC(=O)C(=C(/C)c1cc(OC)cc(OC)c1)/C(=C\c1ccccc1)C(=O)O`, the Activity amounted to 0.4 in the data set listed under Bos taurus [2] and 0.3 in the data set listed under Bos taurus [3].

As for `COC(=O)C(=C(/C)c1cc(OC)cc(OC)c1)/C(=C\c1ccccc1)C(=O)Nc1cccc2cccnc12`, the Activity in the data set listed under Bos taurus [2] amounted to 0.4.

Take `COC(=O)C(=C(/C)c1cc(OC)cc(OC)c1)/C(=C\c1ccccc1)C(=O)NCc1cccnc1.Cl`: the Activity was 1.3 in the data set listed under Bos taurus [2], 1.8 in the data set listed under Bos taurus [3], “Non-toxic” in the data set listed under Rattus norvegicus [6] and “Toxic” in the data set with Rattus norvegicus [14]. Also, in data set [4], the bioavailability was found to be 21%. The Stability in data set [5] was 90%.

`COC(=O)C(=C(/C)c1cc(OC)cc(OC)c1)/C(=C\c1ccccc1)C(=O)Nc1cccnc1.Cl`: the Activity came to 2.2 in the data set filed under Bos taurus [2] and 1.1 in the data set filed under Bos taurus [3]. This compound also had a bioavailability in data set [4] of 17%. In addition, the Stability in data set [5] is reported as 88%.

As to `COC(=O)C(/C(=C\c1ccccc1)C(N)=O)=C(\C)c1cc(OC)c(OC)c(OC)c1`, the Activity in the data set listed under Bos taurus [1] turned out to be 0.3.

Regarding `COC(=O)C(=C(/C)c1cc(OC)cc(OC)c1)/C(=C\c1ccccc1)C(=O)Nc1nnn[nH]1`, the Activity in the data set listed under Bos taurus [2] worked out at 0.1.

Broadly, the inhibition in vivo is the percentage by which the read-out fell short of the control. With `COC(=O)C(=C(/C)c1cc(OC)cc(OC)c1)/C(=C\c1ccccc1)C(=O)NN1CCN(C)CC1.Cl`, the Activity in the data set filed under Bos taurus [2] is 1.5; in the data set listed under Bos taurus [3], 0.9; in the data set listed under Rattus norvegicus [6], “Non-toxic”; in the data set with Rattus norvegicus [14], “Non-toxic”. The solubility in data set [8] is more than 4000 µg/mL. In [4], this compound gave a bioavailability of 49%. The Stability in data set [5] came out at 91%. The inhibition in vivo at 10 mg/kg in the data set with Rattus norvegicus [15] was determined as 22%. Moreover, the ED50 in the data set on Rattus norvegicus [11] turned out to be 0.8 mg/kg/day. In addition, the ED100 with Rattus norvegicus [12] is listed as more than 100 mg/kg/day. In addition, the selectivity ratio in data set [13] was more than 125.

With `COC(=O)C(=C(/C)c1cc(OC)cc(OC)c1)/C(=C\c1ccncc1)C(N)=O.Cl`, the values for the Activity in the data set listed under Bos taurus [2], in the data set filed under Bos taurus [3] and in the data set listed under Rattus norvegicus [6] were 1.5, 1.1 and “Toxic”, respectively. The compound further showed a bioavailability in data set [4] of 78%. Besides, in data set [5], the Stability amounted to 97%.

Turning to `COC(=O)C(=C(/C)c1cc(OC)cc(OC)c1)/C(=C\c1ccccc1)C(=O)Nc1ccncc1.Cl`, the Activity in the data set listed under Bos taurus [2] is 1.8; in the data set filed under Bos taurus [3] it was 1.1; in the data set listed under Rattus norvegicus [6], “Non-toxic”; in the data set on Rattus norvegicus [14] it was “Toxic”. Further, the bioavailability in data set [4] is 52%. In addition, the Stability in [5] was determined as 85%.

Regarding `COC(=O)C(=C(/C)c1cc(OC)cc(OC)c1)/C(=C\c1ccccc1)C(=O)N1CCN(C)CC1`, the Activity in the data set listed under Bos taurus [2] and in the data set listed under Bos taurus [3] was 0.3 throughout.

Source of the values: ChEMBL document CHEMBL1157557, “Synthesis and evaluation of 1,4-diphenylbutadiene derivatives as inhibitors of plasminogen activator inhibitor-1 (PAI-1) production” (Bioorg Med Chem, 2010).
